Laboratory results: ChEMBL document CHEMBL2146441, “2,6-Disubstituted imidazo[2,1-b][1,3,4]thiadiazoles: search for anticancer agents” (2012)

How the values were obtained:
Format in all cases: functional
[1] = tested on: HT-29; assay: Cytotoxicity against human HT-29 cells assessed as cell growth at 10^-5 M after 48 hrs by SRB assay; conditions: HT-29, 48 h, read-out: Activity
Method in brief: (§1)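 NCI-60 five-dose screen. Cells were grown in RPMI 1640 with 5% FBS and seeded at 5000–40,000 cells/well according to doubling time. They were pre-incubated 24 h at 37 °C in 5% CO₂, and time-zero (Tz) plates were TCA-fixed at drug addition. Five 10-fold dilutions of DMSO stock were applied for 48 h. Read-out was SRB staining, 515 nm absorbance, with percent growth calculated versus Tz and untreated control.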

[2] = tested on: SNB-75; assay: Cytotoxicity against human SNB75 cells assessed as cell growth at 10^-5 M after 48 hrs by SRB assay; conditions: SNB-75, 48 h, read-out: Activity
[3] = Cytotoxicity against human NCI-ADR-RES cells assessed as cell growth at 10^-5 M after 48 hrs by SRB assay; conditions: read-out: Activity
[4] = tested on: SK-OV-3; assay: Cytotoxicity against human SKOV3 cells assessed as cell growth at 10^-5 M after 48 hrs by SRB assay; conditions: SK-OV-3, 48 h, read-out: Activity
[5] = tested on: A498; assay: Cytotoxicity against human A498 cells assessed as cell growth at 10^-5 M after 48 hrs by SRB assay; conditions: A498, 48 h, read-out: Activity
Method in brief: (§2)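 NCI-60 screen: lines kept in RPMI 1640 with 5% FBS, seeded at 5000–40,000 cells/well by doubling time, preincubated 24 h at 37 °C in 5% CO2. Time-zero plates TCA-fixed at drug addition. DMSO stocks diluted in medium, 48 h exposure. Fixation in cold TCA (final 10% adherent, 16% suspension), 0.4% SRB stain, solubilised in 10 mM Tris base, A515. Percent growth computed against control and time-zero.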

[6] = tested on: MCF7; assay: Cytotoxicity against human MCF7 cells assessed as cell growth at 10^-5 M after 48 hrs by SRB assay; conditions: MCF7, 48 h, read-out: Activity
[7] = tested on: OVCAR-5; assay: Growth inhibition of human OVCAR5 cells after 48 hrs by SRB assay; conditions: OVCAR-5, 48 h
Method in brief: (§3)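 Adherent NCI-60 lines grown in RPMI 1640 with 5% FBS, seeded at 5000–40,000 cells/well, and preincubated 24 h at 37 °C, 5% CO2. Compound, stocked in DMSO, given either once at 10^-5 M or at five 10-fold dilutions for 48 h. Cells fixed with cold TCA (final 10%), stained with 0.4% SRB, and read at 515 nm. GI50 taken as 50% reduction in net protein increase versus time-zero and control plates.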

[8] = tested on: HT-29; assay: Cytotoxicity against human HT-29 cells assessed as cell growth at 10^-7 M after 48 hrs by SRB assay; conditions: HT-29, 48 h, read-out: Activity; method in brief: as §1
[9] = tested on: SF-539; assay: Cytotoxicity against human SF539 cells assessed as cell growth at 10^-7 M after 48 hrs by SRB assay; conditions: SF-539, 48 h, read-out: Activity
[10] = tested on: Malme-3M; assay: Cytotoxicity against human MALME-3M cells assessed as cell growth at 10^-7 M after 48 hrs by SRB assay; conditions: read-out: Activity
[11] = tested on: SK-MEL-2; assay: Cytotoxicity against human SK-MEL-2 cells assessed as cell growth at 10^-7 M after 48 hrs by SRB assay; conditions: SK-MEL-2, 48 h, read-out: Activity
[12] = tested on: SR; assay: Cytotoxicity against human SR cells assessed as cell growth at 10^-4 M after 48 hrs by SRB assay; conditions: read-out: Activity
[13] = tested on: SF-539; assay: Cytotoxicity against human SF539 cells assessed as cell growth at 10^-4 M after 48 hrs by SRB assay; conditions: SF-539, 48 h, read-out: Activity
[14] = tested on: SN12C; assay: Cytotoxicity against human SN12C cells assessed as cell growth at 10^-4 M after 48 hrs by SRB assay; conditions: read-out: Activity
[15] = tested on: BT-549; assay: Cytotoxicity against human BT549 cells assessed as cell growth at 10^-4 M after 48 hrs by SRB assay; conditions: BT-549, 48 h, read-out: Activity; method in brief: as §2
[16] = tested on: MDA-MB-468; assay: Cytotoxicity against human MDA-MB-468 cells assessed as cell growth at 10^-4 M after 48 hrs by SRB assay; conditions: MDA-MB-468, 48 h, read-out: Activity
[17] = Cytotoxicity against human NCI-ADR-RES cells assessed as cell growth at 10^-7 M after 48 hrs by SRB assay; conditions: read-out: Activity
[18] = tested on: A498; assay: Cytotoxicity against human A498 cells assessed as cell growth at 10^-7 M after 48 hrs by SRB assay; conditions: A498, 48 h, read-out: Activity; method in brief: as §2
[19] = tested on: HCT-116; assay: Cytotoxicity against human HCT116 cells assessed as cell growth at 10^-8 M after 48 hrs by SRB assay; conditions: HCT-116, 48 h, read-out: Activity; method in brief: as §1
[20] = tested on: M14; assay: Cytotoxicity against human M14 cells assessed as cell growth at 10^-8 M after 48 hrs by SRB assay; conditions: M14, 48 h, read-out: Activity
[21] = tested on: OVCAR-5; assay: Cytotoxicity against human OVCAR5 cells assessed as cell growth at 10^-8 M after 48 hrs by SRB assay; conditions: OVCAR-5, 48 h, read-out: Activity
[22] = tested on: RXF 393; assay: Cytotoxicity against human RXF393 cells assessed as cell growth at 10^-8 M after 48 hrs by SRB assay; conditions: RXF 393, 48 h, read-out: Activity
[23] = tested on: MOLT-4; assay: Cytotoxicity against human MOLT4 cells assessed as cell growth at 10^-6 M after 48 hrs by SRB assay; conditions: MOLT-4, 48 h, read-out: Activity
[24] = Cytotoxicity against human […] cells assessed as cell growth at 10^-6 M after 48 hrs by SRB assay; conditions: 48 h, read-out: Activity
[25] = tested on: OVCAR-3; assay: Cytotoxicity against human OVCAR3 cells assessed as cell growth at 10^-6 M after 48 hrs by SRB assay; conditions: OVCAR-3, 48 h, read-out: Activity
[26] = tested on: OVCAR-4; assay: Cytotoxicity against human OVCAR4 cells assessed as cell growth at 10^-6 M after 48 hrs by SRB assay; conditions: OVCAR-4, 48 h, read-out: Activity
[27] = tested on: A498; assay: Cytotoxicity against human A498 cells assessed as cell growth at 10^-6 M after 48 hrs by SRB assay; conditions: A498, 48 h, read-out: Activity; method in brief: as §2
[28] = Growth inhibition of human […] cells after 48 hrs by SRB assay
Method in brief: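 Leukemia suspension lines grown in RPMI 1640 with 5% FBS, seeded at 5000–40,000 cells/well, and preincubated 24 h at 37 °C, 5% CO2. Compound, stocked in DMSO, given either once at 10^-5 M or at five 10-fold dilutions for 48 h. Settled cells fixed with 80% TCA (final 16%), stained with SRB, and read at 515 nm. GI50 calculated against time-zero and control growth.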

[29] = tested on: NCI-H322M; assay: Growth inhibition of human NCI-H322M cells after 48 hrs by SRB assay; conditions: for CC50: read-out: LC50 (the source's name); method in brief: as §3

Row | Compound | growth at 10 µM [1] | growth at 10 µM [2] | growth at 10 µM [3] | growth at 10 µM [4] | growth at 10 µM [5] | growth at 10 µM [6] | GI50 [7] | LC50 [7] | TGI [7] | growth at 0.1 µM [8] | growth at 0.1 µM [9] | growth at 0.1 µM [10] | growth at 0.1 µM [11] | growth at 100 µM [12] | growth at 100 µM [13] | growth at 100 µM [14] | growth at 100 µM [15] | growth at 100 µM [16] | growth at 0.1 µM [17] | growth at 0.1 µM [18] | other results
1 | COc1ccc(-c2nn3cc(-c4ccc(O)cc4O)nc3s2)cc1 | 9% | -66% | 15% | -67% | -50% | 3% | 3.43 µM | > 100 µM | > 100 µM | 94% | 101% | 90% | 96% | -35% | -47% | 2% | -15% | -27% | 99% | 70% | growth at 0.01 µM [19]: 94%; growth at 0.01 µM [20]: 96%; growth at 0.01 µM [21]: 92%; growth at 0.01 µM [22]: 99%; growth at 1 µM [23]: 78%; growth at 1 µM [24]: 69%; growth at 1 µM [25]: 89%; growth at 1 µM [26]: 68%; growth at 1 µM [27]: 34%; GI50 [28]: 2.08 µM; LC50 [28]: > 100 µM; TGI [28]: > 100 µM; GI50 [29]: 3.23 µM; TGI [29]: > 100 µM; CC50 [29]: > 100 µM
2 | COc1ccc(-c2nn3cc(-c4cccc(N)c4)nc3s2)cc1 | 27% | -24% | 31% | 2% | -17% | 21% | 8.54 µM | > 100 µM | 47.1 µM | 100% | 100% | 97% | 93% | 23% | -68% | 4% | -25% | -16% | 96% | 79% | growth at 0.01 µM [19]: 99%; growth at 0.01 µM [20]: 101%; growth at 0.01 µM [21]: 103%; growth at 0.01 µM [22]: 90%; growth at 1 µM [23]: 76%; growth at 1 µM [24]: 55%; growth at 1 µM [25]: 86%; growth at 1 µM [26]: 60%; growth at 1 µM [27]: 53%; GI50 [28]: 1.28 µM; LC50 [28]: > 100 µM; TGI [28]: 26.7 µM; GI50 [29]: 7.15 µM; TGI [29]: 87.2 µM; CC50 [29]: > 100 µM
